Source: ChEMBL document CHEMBL1795311, “Synthesis, antiproliferative activity, and mechanism of action of a series of 2-{[(2E)-3-phenylprop-2-enoyl]amino}benzamides” (Eur J Med Chem, 2011)
Values belong to the compound of their own block, whether it stands above or below them.

Assays:
[1] = system: K562; assay: Antiproliferative activity against human K562 cells at 10 uM after 48 hrs by trypan blue assay; format: functional; conditions: K562, 48 h, read-out: GI
[2] = system: K562; assay: Growth inhibition of human K562 cells after 48 hrs by trypan blue assay; format: functional, cell-based; conditions: K562, 48 h
[3] = system: SN12C; assay: Growth inhibition of human SN12C cells after 48 hrs by SRB assay; format: functional
How it was run: (§1)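 Run by the NCI Developmental Therapeutics Program: cells in RPMI 1640 with 5% FBS and 2 mM L-glutamine, plated at 5000–40,000 cells/well and grown 24 h before dosing. Drug (DMSO stock) given at five concentrations for 48 h at 37 °C, 5% CO2. Adherent cells fixed with cold TCA, stained with 0.4% SRB and read at 515 nm. GI50, TGI and LC50 taken from the time-zero, control and treated absorbances.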

[4] = system: UACC-257; assay: Growth inhibition of human UACC257 cells after 48 hrs by SRB assay; format: functional; conditions: UACC-257, 48 h; how it was run: as §1
[5] = system: A498; assay: Growth inhibition of human A498 cells after 48 hrs by SRB assay; format: functional; conditions: A498, 48 h
How it was run: (§2)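 NCI DTP panel cells grown in RPMI 1640 with 5% FBS and 2 mM L-glutamine, preincubated 24 h, then given five concentrations (10-fold or ½-log dilutions from DMSO stock) for 48 h at 37 °C. Cells fixed with TCA, stained with SRB, absorbance read at 515 nm, with time-zero plates as reference.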

[6] = system: U-251; assay: Growth inhibition of human U251 cells after 48 hrs by SRB assay; format: functional; conditions: U-251, 48 h; how it was run: as §1
[7] = system: 786-0; assay: Growth inhibition of human 786-0 cells after 48 hrs by SRB assay; format: functional; conditions: 786-0, 48 h; how it was run: as §2
[8] = system: BT-549; assay: Growth inhibition of human BT549 cells after 48 hrs by SRB assay; format: functional; conditions: BT-549, 48 h; how it was run: as §2
[9] = system: OVCAR-4; assay: Growth inhibition of human OVCAR4 cells after 48 hrs by SRB assay; format: functional; conditions: OVCAR-4, 48 h; how it was run: as §2
[10] = system: COLO 205; assay: Growth inhibition of human COLO205 cells after 48 hrs by SRB assay; format: functional; conditions: COLO 205, 48 h; how it was run: as §2
[11] = system: SK-OV-3; assay: Growth inhibition of human SKOV3 cells after 48 hrs by SRB assay; format: functional; conditions: SK-OV-3, 48 h; how it was run: as §1
[12] = system: UACC-62; assay: Growth inhibition of human UACC62 cells after 48 hrs by SRB assay; format: functional; conditions: UACC-62, 48 h; how it was run: as §1
[13] = system: RXF 393; assay: Growth inhibition of human RXF393 cells after 48 hrs by SRB assay; format: functional; conditions: RXF 393, 48 h; how it was run: as §2
[14] = system: SK-MEL-5; assay: Growth inhibition of human SK-MEL-5 cells after 48 hrs by SRB assay; format: functional; conditions: SK-MEL-5, 48 h; how it was run: as §1
[15] = system: SW-620; assay: Growth inhibition of human SW620 cells after 48 hrs by SRB assay; format: functional; conditions: SW-620, 48 h; how it was run: as §1
[16] = system: NCI-H522; assay: Growth inhibition of human NCI-H522 cells after 48 hrs by SRB assay; format: functional; conditions: NCI-H522, 48 h; how it was run: as §2
[17] = system: IGROV-1; assay: Growth inhibition of human IGROV1 cells after 48 hrs by SRB assay; format: functional; conditions: IGROV-1, 48 h; how it was run: as §2
[18] = system: HOP-92; assay: Growth inhibition of human HOP92 cells after 48 hrs by SRB assay; format: functional; conditions: HOP-92, 48 h; how it was run: as §2
[19] = system: OVCAR-5; assay: Growth inhibition of human OVCAR5 cells after 48 hrs by SRB assay; format: functional; conditions: OVCAR-5, 48 h; how it was run: as §2
[20] = system: SNB-75; assay: Growth inhibition of human SNB75 cells after 48 hrs by SRB assay; format: functional; conditions: SNB-75, 48 h; how it was run: as §1
[21] = system: TK-10; assay: Growth inhibition of human TK10 cells after 48 hrs by SRB assay; format: functional; conditions: TK-10, 48 h; how it was run: as §1
[22] = system: HCT-116; assay: Growth inhibition of human HCT116 cells after 48 hrs by SRB assay; format: functional; conditions: HCT-116, 48 h; how it was run: as §2
[23] = system: MDA-MB-468; assay: Growth inhibition of human MDA-MB-468 cells after 48 hrs by SRB assay; format: functional; conditions: MDA-MB-468, 48 h; how it was run: as §2
[24] = system: SNB-19; assay: Growth inhibition of human SNB19 cells after 48 hrs by SRB assay; format: functional; conditions: SNB-19, 48 h; how it was run: as §1
[25] = system: HL-60; assay: Growth inhibition of human HL60 cells after 48 hrs by SRB assay; format: functional; conditions: HL-60, 48 h; how it was run: as §2
[26] = system: KM12; assay: Growth inhibition of human KM12 cells after 48 hrs by SRB assay; format: functional; conditions: KM12, 48 h; how it was run: as §2
[27] = system: NCI-H23; assay: Growth inhibition of human NCI-H23 cells after 48 hrs by SRB assay; format: functional; conditions: NCI-H23, 48 h; how it was run: as §2
[28] = system: ACHN; assay: Growth inhibition of human ACHN cells after 48 hrs by SRB assay; format: functional; how it was run: as §2
[29] = system: MDA-MB-435; assay: Growth inhibition of human MDA-MB-435 cells after 48 hrs by SRB assay; format: functional; conditions: MDA-MB-435, 48 h; how it was run: as §2
[30] = system: EKVX; assay: Growth inhibition of human EKVX cells after 48 hrs by SRB assay; format: functional; how it was run: as §2
[31] = system: HCC 2998; assay: Growth inhibition of human HCC2998 cells after 48 hrs by SRB assay; format: functional; conditions: HCC 2998, 48 h; how it was run: as §2
[32] = system: T47D; assay: Growth inhibition of human T47D cells after 48 hrs by SRB assay; format: functional; how it was run: as §1
[33] = system: NCI-H460; assay: Growth inhibition of human NCI-H460 cells after 48 hrs by SRB assay; format: functional; conditions: NCI-H460, 48 h; how it was run: as §2
[34] = system: K562; assay: Growth inhibition of human K562 cells after 48 hrs by SRB assay; format: functional; conditions: K562, 48 h; how it was run: as §2
[35] = system: MOLT-4; assay: Growth inhibition of human MOLT4 cells after 48 hrs by SRB assay; format: functional; conditions: MOLT-4, 48 h; how it was run: as §2
[36] = system: SF-295; assay: Growth inhibition of human SF295 cells after 48 hrs by SRB assay; format: functional; conditions: SF-295, 48 h; how it was run: as §2
[37] = system: SF-268; assay: Growth inhibition of human SF268 cells after 48 hrs by SRB assay; format: functional; conditions: SF-268, 48 h; how it was run: as §2
[38] = system: CCRF-CEM; assay: Growth inhibition of human CCRF-CEM cells after 48 hrs by SRB assay; format: functional; how it was run: as §2
[39] = system: NCI-H226; assay: Growth inhibition of human NCI-H226 cells after 48 hrs by SRB assay; format: functional; conditions: NCI-H226, 48 h; how it was run: as §2
[40] = system: HT-29; assay: Growth inhibition of human HT-29 cells after 48 hrs by SRB assay; format: functional; conditions: HT-29, 48 h; how it was run: as §2
[41] = system: M14; assay: Growth inhibition of human M14 cells after 48 hrs by SRB assay; format: functional; conditions: M14, 48 h; how it was run: as §2
[42] = system: UO-31; assay: Growth inhibition of human UO31 cells after 48 hrs by SRB assay; format: functional; conditions: UO-31, 48 h; how it was run: as §1
[43] = system: RPMI-8226; assay: Growth inhibition of human RPMI8226 cells after 48 hrs by SRB assay; format: functional; conditions: RPMI-8226, 48 h; how it was run: as §2
[44] = system: NCI/ADR-RES; assay: Growth inhibition of human NCI/ADR-RES cells after 48 hrs by SRB assay; format: functional; how it was run: as §2
[45] = system: PC-3; assay: Growth inhibition of human PC3 cells after 48 hrs by SRB assay; format: functional; conditions: PC-3, 48 h; how it was run: as §2
[46] = system: MCF7; assay: Growth inhibition of human MCF7 cells after 48 hrs by SRB assay; format: functional; conditions: MCF7, 48 h; how it was run: as §2
[47] = system: SK-MEL-2; assay: Growth inhibition of human SK-MEL-2 cells after 48 hrs by SRB assay; format: functional; conditions: SK-MEL-2, 48 h; how it was run: as §1
[48] = Growth inhibition of human Hs 578T cells after 48 hrs by SRB assay; format: functional; how it was run: as §2
[49] = system: A549; assay: Growth inhibition of human A549 cells after 48 hrs by SRB assay; format: functional; conditions: A549, 48 h; how it was run: as §2
[50] = system: MDA-MB-231; assay: Growth inhibition of human MDA-MB-231 cells after 48 hrs by SRB assay; format: functional; conditions: MDA-MB-231, 48 h; how it was run: as §2
[51] = system: CAKI-1; assay: Growth inhibition of human Caki1 cells after 48 hrs by SRB assay; format: functional; conditions: CAKI-1, 48 h; how it was run: as §2
[52] = system: SF-539; assay: Growth inhibition of human SF539 cells after 48 hrs by SRB assay; format: functional; conditions: SF-539, 48 h; how it was run: as §2
[53] = system: LOX IMVI; assay: Growth inhibition of human LOXIMVI cells after 48 hrs by SRB assay; format: functional; how it was run: as §2
[54] = system: OVCAR-3; assay: Growth inhibition of human OVCAR3 cells after 48 hrs by SRB assay; format: functional; conditions: OVCAR-3, 48 h; how it was run: as §2
[55] = system: DU-145; assay: Growth inhibition of human DU145 cells after 48 hrs by SRB assay; format: functional; conditions: DU-145, 48 h; how it was run: as §2
[56] = system: HOP-62; assay: Growth inhibition of human HOP62 cells after 48 hrs by SRB assay; format: functional; conditions: HOP-62, 48 h; how it was run: as §2
[57] = system: HCT-15; assay: Growth inhibition of human HCT15 cells after 48 hrs by SRB assay; format: functional; conditions: HCT-15, 48 h; how it was run: as §2

IC50 [2]: 8100 nM
Compound: NC(=O)c1cc(Br)ccc1NC(=O)/C=C/c1ccccc1Cl
inhibition of growth at 10 µM [1]: 59%

Compound: COc1cc2c(c(OC)c1OC)-c1ccc(OC)c(=O)cc1[C@@H](NC(C)=O)CC2 [COLCHICINE]
inhibition of growth at 10 µM [1]: 63.6% | IC50 [2]: 20 nM

GI50 [6]: 663 nM | GI50 [7]: 937 nM | GI50 [8]: 816 nM | GI50 [9]: 2370 nM | GI50 [10]: 797 nM | GI50 [11]: 539 nM | GI50 [14]: 367 nM | GI50 [15]: 605 nM | GI50 [16]: 459 nM | GI50 [19]: 4.02 µM | GI50 [22]: 509 nM | GI50 [23]: 377 nM | GI50 [25]: 165 nM | GI50 [27]: 1390 nM | GI50 [28]: 9.86 µM | GI50 [29]: 234 nM | GI50 [31]: 984 nM | GI50 [32]: 19.9 µM | GI50 [33]: 479 nM | GI50 [34]: 370 nM | GI50 [35]: 1420 nM | GI50 [38]: 484 nM | GI50 [39]: 1140 nM | GI50 [40]: 376 nM | GI50 [43]: 772 nM | GI50 [45]: 832 nM | GI50 [46]: 401 nM | GI50 [47]: 678 nM | IC50 [2]: 1200 nM | GI50 [49]: 1870 nM | GI50 [50]: 1410 nM | GI50 [54]: 294 nM | GI50 [55]: 1280 nM | GI50 [57]: 987 nM
Compound: NC(=O)c1cc(I)ccc1NC(=O)/C=C/c1ccccc1Cl
GI50 [3]: 1550 nM | GI50 [4]: 38.7 µM | GI50 [5]: 880 nM | GI50 [12]: 388 nM | GI50 [13]: 425 nM | GI50 [17]: 352 nM | GI50 [18]: 13.2 µM | GI50 [20]: 1220 nM | GI50 [21]: 26.7 µM | GI50 [24]: 1410 nM | GI50 [26]: 533 nM | inhibition of growth at 10 µM [1]: 74.1% | GI50 [30]: 1000 nM | GI50 [36]: 415 nM | GI50 [37]: 778 nM | GI50 [41]: 698 nM | GI50 [42]: 1630 nM | GI50 [44]: 719 nM | GI50 [48]: 362 nM | GI50 [51]: 637 nM | GI50 [52]: 444 nM | GI50 [53]: 4.21 µM | GI50 [56]: 2300 nM
